Data taken from ChEMBL document CHEMBL1833805, “Histone deacetylase inhibitors from Burkholderia thailandensis” (2011).
Active and inactive are the calls of the source.

Key:
Type in all cases: functional, organism-based
SW-620 = assay: Antitumor activity against human SW620 cells implanted intraperitoneally in mouse assessed as inhibition of tumor cell growth at 1.6 to 2.4 mg/kg, ip administered on day 1 to 4 measured on day 5 by hollow fiber assay
Procedure, shortened: (§1)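 Human tumour cell lines from a standard 12-line panel encapsulated in polyvinylidene fluoride hollow fibres (500,000 Da exclusion), implanted intraperitoneally or subcutaneously in mice; drug given IP at 2.4 and 1.6 mg/kg/dose on days 1–4; fibres retrieved and viable cell mass determined day 5; T/C versus vehicle-only injected controls.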

NCI-H23 = assay: Antitumor activity against human NCI-H23 cells implanted intraperitoneally in mouse assessed as inhibition of tumor cell growth at 1.6 to 2.4 mg/kg, ip administered on day 1 to 4 measured on day 5 by hollow fiber assay; procedure, shortened: as §1
UACC-62 = assay: Antitumor activity against human UACC62 cells implanted intraperitoneally in mouse assessed as inhibition of tumor cell growth at 1.6 to 2.4 mg/kg, ip administered on day 1 to 4 measured on day 5 by hollow fiber assay; procedure, shortened: as §1
MDA-MB-435 = assay: Antitumor activity against human MDA-MB-435 cells implanted intraperitoneally in mouse assessed as inhibition of tumor cell growth at 1.6 to 2.4 mg/kg, ip administered on day 1 to 4 measured on day 5 by hollow fiber assay; procedure, shortened: as §1
MDA-MB-231 = assay: Antitumor activity against human MDA-MB-231 cells implanted intraperitoneally in mouse assessed as inhibition of tumor cell growth at 1.6 to 2.4 mg/kg, ip administered on day 1 to 4 measured on day 5 by hollow fiber assay; procedure, shortened: as §1
SF-295 = assay: Antitumor activity against human SF295 cells implanted intraperitoneally in mouse assessed as inhibition of tumor cell growth at 1.6 to 2.4 mg/kg, ip administered on day 1 to 4 measured on day 5 by hollow fiber assay; procedure, shortened: as §1
Homo sapiens = assay: Antitumor activity against human […] cells implanted intraperitoneally in mouse assessed as inhibition of tumor cell growth at 1.6 to 2.4 mg/kg, ip administered on day 1 to 4 measured on day 5 by hollow fiber assay; procedure, shortened: as §1
OVCAR-5 = assay: Antitumor activity against human OVCAR5 cells implanted intraperitoneally in mouse assessed as inhibition of tumor cell growth at 1.6 to 2.4 mg/kg, ip administered on day 1 to 4 measured on day 5 by hollow fiber assay; procedure, shortened: as §1
LOX IMVI = assay: Antitumor activity against human LOXIMVI cells implanted intraperitoneally in mouse assessed as inhibition of tumor cell growth at 1.6 to 2.4 mg/kg, ip administered on day 1 to 4 measured on day 5 by hollow fiber assay; procedure, shortened: as §1
U-251 = assay: Antitumor activity against human U251 cells implanted intraperitoneally in mouse assessed as inhibition of tumor cell growth at 1.6 to 2.4 mg/kg, ip administered on day 1 to 4 measured on day 5 by hollow fiber assay; procedure, shortened: as §1
NCI-H522 = assay: Antitumor activity against human NCI-H522 cells implanted intraperitoneally in mouse assessed as inhibition of tumor cell growth at 1.6 to 2.4 mg/kg, ip administered on day 1 to 4 measured on day 5 by hollow fiber assay; procedure, shortened: as §1
COLO 205 = assay: Antitumor activity against human COLO205 cells implanted intraperitoneally in mouse assessed as inhibition of tumor cell growth at 1.6 to 2.4 mg/kg, ip administered on day 1 to 4 measured on day 5 by hollow fiber assay; procedure, shortened: as §1

Measured: TGI

C/C=C1\NC(=O)[C@H]2CSSCC/C=C/[C@H](CC(=O)N[C@H](C(C)C)C(=O)N2)OC(=O)[C@H](C(C)C)NC1=O
active: all assays above
